# According to ChEMBL document CHEMBL1629705, “PSI-7851, a pronucleotide of beta-D-2'-deoxy-2'-fluoro-2'-C-methyluridine monophosphate, is a potent and pan-genotype inhibitor of hepatitis C virus replication” (Antimicrob Agents Chemother, 2010):
# pEC50, pIC50: −log10 of the molar value. Active and inactive are the calls of the source. The calls are words filed in the database; no cut-off is given here.
# How the values were obtained:
# [1] = Inhibition of Hepatitis C virus genotype 3a recombinant NS5B polymerase after 3 hrs by phosphor imaging; set-up: species or system Hepatitis C virus subtype 3a
# How it was run: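 C-terminal Δ21-truncated NS5B: 1b Con1 and 2a JFH-1 expressed in E. coli; 3a and 4a cloned from patient serum. Mix: 1 μM each NTP, [α-32P]UTP, 20 ng/μl genotype 1b(−) IRES RNA template, 40 ng/μl enzyme, 1 mM MgCl2, 0.75 mM MnCl2, 2 mM DTT, 50 mM HEPES pH 7.5. Run at 27°C: 30 min (1b, 2a) or 3 h (3a, 4a). EDTA quench, products on membrane read by phosphorimager. Duplicates; IC50 calculated.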
# [2] = molecular target: T1, DNA-directed RNA polymerase II subunit RPB1 (Homo sapiens, UniProt P24928); test: Inhibition of human RNA polymerase 2 assessed as synthesis of RNA products at 500 uM
# How it was run: (§1)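 In vitro transcription by HeLa nuclear extract from CMV immediate-early promoter DNA. Mix: 400 μM ATP, CTP and UTP, 16 μM GTP, [α-32P]GTP, 3 mM MgCl2, in 20 mM HEPES pH 7.9 buffer with KCl, EDTA, DTT and glycerol. Inhibitor up to 1 mM. 30°C for 60 min. RNA purified, run on 6% sequencing gel and quantified by phosphorimager.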
# DNA polymerase beta = DNA polymerase beta (Homo sapiens, UniProt P06746); test: Inhibition of human DNA polymerase beta assessed as incorporation of [alpha-32P]dCTP up to 1mM preincubated for 30 mins by whatman DE81 paper binding assay
# How it was run: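 Human DNA polymerase β at 18 μg/ml final, in 50 mM Tris pH 7.5, 50 mM NaCl, 5 mM MgCl2, activated calf thymus DNA and 20 μM each dNTP with [α-32P]dCTP. Triphosphate up to 1 mM. 37°C, stopped at 30 min with EDTA. Products quantified by DE81 paper binding; IC50 by nonlinear fit.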
# [3] = molecular target: T1, DNA-directed RNA polymerase II subunit RPB1; test: Inhibition of human RNA polymerase 2 assessed as synthesis of RNA products at 1 uM; how it was run: as §1
# Hepatitis C virus [4] = test: Antiviral activity against Hepatitis C virus assessed as clearance of HCV from replicon cells at 2 uM; assay type: functional, organism-based; details: Hepacivirus hominis
# How it was run: (§2)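 ET-lunet replicon cells, 1 × 10^5/well, no G418, with compound at 0.1, 1 or 2 μM (final DMSO 0.5%). Passaged 1:3 or 1:4 every 3–4 days for 3 weeks with fresh compound, then 3 more weeks with 0.25 mg/ml G418 and no inhibitor. HCV RNA by RT-PCR normalized to rRNA (ΔΔCt vs DMSO) at each passage. Crystal violet colony staining at 6 weeks.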
# Hepatitis C virus [5] = test: Antiviral activity against Hepatitis C virus harboring NS5B polymerase S282T mutant gene infected in human HuH7 cells by luciferase-based replicon assay; assay type: functional, Hepacivirus hominis; details: Huh-7
# Hepatitis C virus [6] = test: Antiviral activity against Hepatitis C virus isolate Con1 harboring Btat protein assessed as viral RNA level by quantitative real-time PCR; assay type: functional, organism-based, Hepacivirus hominis
# CCRF-CEM = test: Mitochondrial toxicity in human CEM cells assessed as effect on mitochondrial cytochrome c oxidase subunit 2 gene level up to 100 uM after 14 days by quantitative real-time PCR assay; assay type: cell-based; details: 336 h
# How it was run: (§3)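 HepG2 or CEM cells incubated 14 days with compound up to 100 μM, ddC as control. Medium and compound replenished on days 7 and 11. Mitochondrial COXII gene and nuclear rDNA measured by multiplex quantitative RT-PCR.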
# Hepatitis C virus [7] = test: Antiviral activity against Hepatitis C virus H77; assay type: functional, organism-based, Hepacivirus hominis; details: genotype 1a H77
# [8] = Cytotoxicity against human HepG2 cells; assay type: cell-based
# How it was run: (§4)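 Cells treated 8 days with compound serially diluted from 100 μM in DMSO-containing medium, gemcitabine (1 μM) or DMSO control. Viability by MTS-type tetrazolium assay, absorbance at 490 nm with medium-only blanks. Value derived by comparison with DMSO control wells.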
# HepG2 [9] = test: Mitochondrial toxicity in human HepG2 cells assessed as effect on mitochondrial cytochrome c oxidase subunit 2 gene level up to 100 uM after 14 days by real-time PCR assay; assay type: cell-based; details: hepg2, 336 h; how it was run: as §3
# Hepatitis C virus [10] = test: Antiviral activity against Hepatitis C virus assessed as log reduction in viral RNA at 2 uM after 3 weeks; assay type: functional, Hepacivirus hominis
# How it was run: (§5)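 ET-lunet replicon cells seeded at 1 × 10^5/well without G418, treated at 0.1, 1 or 2 μM (final DMSO 0.5%). Passaged 1:3–1:4 every 3–4 days for 3 weeks with fresh compound. Then compound withdrawn and cells grown 3 more weeks in 0.25 mg/ml G418. HCV RNA by RT-PCR (ΔΔCt vs rRNA and DMSO controls, log change). Colonies fixed in formaldehyde and stained with crystal violet at 6 weeks.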
# [11] = Cytotoxicity against human HeLaP4 cells; assay type: cell-based
# Influenza A virus [12] = test: Antiviral activity against Influenza A virus (A/Viet Nam/1203/2004(H5N1)) infected in HFF by neutral red assay; assay type: functional, organism-based
# Hepatitis C virus [13] = test: Antiviral activity against Hepatitis C virus assessed as clearance of HCV from replicon cells at 1 uM; assay type: functional, organism-based; details: Hepacivirus hominis; how it was run: as §2
# Hepatitis C virus [14] = test: Antiviral activity against Hepatitis C virus harboring NS5B polymerase S96T/N142T mutant gene infected in human lunet cells by luciferase-based replicon assay; assay type: functional, Hepacivirus hominis
# How it was run: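 ET-lunet cells with the ET genotype 1b replicon, wild-type or S96T/N142T (ET replicon with these mutations electroporated into Lunet cells, selected in 0.2 mg/ml G418). 3,000 cells/well, 4 days with serially diluted compound. Firefly luciferase luminescence read-out; EC90 from dose–response.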
# Influenza A virus [15] = test: Antiviral activity against Influenza A virus (A/Brisbane/10/2007(H3N2)) infected in HFF by neutral red assay; assay type: functional, organism-based
# Hepatitis C virus [16] = test: Antiviral activity against Hepatitis C virus assessed as log reduction in viral RNA at 0.1 uM after 3 weeks; assay type: functional, Hepacivirus hominis; how it was run: as §5
# Hepatitis C virus [17] = test: Antiviral activity against Hepatitis C virus genotype 1b harboring Ntat protein assessed as viral RNA level by quantitative real-time PCR; assay type: functional, organism-based, Hepacivirus hominis
# [18] = Cytotoxicity against human CEM cells assessed as effect on cellular GAPDH RNA level after 8 days by quantitative real-time PCR; assay type: cell-based; details: CEM (CCRF-CEM) cells
# [19] = Cytotoxicity against human myeloid progenitor cells after 14 to 16 days by colony formation assay; assay type: cell-based
# How it was run: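 Normal human bone marrow erythroid and myeloid progenitors, 2 × 10^4 cells per culture in methylcellulose with rh-SCF 50 ng/ml, rh-IL-3 10 ng/ml, rh-GM-CSF 10 ng/ml and rh-EPO 3 U/ml. Compound up to 50 μM, DMSO control 0.1%, 14–16 days.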
# Hepatitis B virus = test: Antiviral activity against Hepatitis B virus infected in human HepAD38 cells by quantitative real-time PCR; assay type: functional, organism-based
# Yellow fever virus = test: Antiviral activity against Yellow fever virus 17D by neutral red assay; assay type: functional
# HepG2 [20] = test: Cytotoxicity against human HepG2 cells assessed as effect on ribosome RNA gene level at up to 100 uM after 14 days by quantitative real-time PCR assay; assay type: cell-based; details: hepg2, 336 h; how it was run: as §3
# [21] = Cytotoxicity against human CEM cells; assay type: cell-based; details: CEM (CCRF-CEM) cells; how it was run: as §4
# Hepatitis C virus [22] = test: Antiviral activity against Hepatitis C virus assessed as inhibition of viral rebound at 1 uM after 3 weeks in presence of G418; assay type: functional, organism-based; details: Hepacivirus hominis; how it was run: as §2
structure (smiles),measurement,setting,value
C[C@@]1(F)[C@H](O)[C@@H](COP(=O)(O)OP(=O)(O)OP(=O)(O)O)O[C@H]1n1ccc(=O)[nH]c1=O [GS-461203],pIC50,[1],6.15
same,inhibition,[2],85%
same,pIC50,DNA polymerase beta,< 3.00
same,inhibition,[3],Active
CC(C)OC(=O)[C@H](C)NP(=O)(OC[C@H]1O[C@@H](n2ccc(=O)[nH]c2=O)[C@](C)(F)[C@@H]1O)Oc1ccccc1 (some centres undefined),Activity,Hepatitis C virus [4],Active
same,EC90,Hepatitis C virus [5],7.4 µM
same,pEC50,Hepatitis C virus [6],7.05
same,EC90,Hepatitis C virus [6],650 nM
same,Activity,CCRF-CEM,Non-toxic
same,pEC50,Hepatitis C virus [7],6.72
same,EC90,Hepatitis C virus [7],340 nM
same,CC90,[8],12.8 µM
same,Activity,HepG2 [9],Non-toxic
same,FC,Hepatitis C virus [10],>5
same,CC50,[11],> 100 µM
same,pEC50,Influenza A virus [12],< 4.00
same,Activity,Hepatitis C virus [13],Active
same,EC90,Hepatitis C virus [14],390 nM
same,pEC50,Influenza A virus [15],< 4.00
same,FC,Hepatitis C virus [16],0.58
same,pEC50,Hepatitis C virus [17],7.03
same,EC90,Hepatitis C virus [17],750 nM
same,CC50 at 192 h,[18],> 100 µM
same,CC50,[19],> 50 µM
same,pEC50,Hepatitis B virus,< 4.00
same,pEC50,Yellow fever virus,< 4.00
same,Activity,HepG2 [20],Non-toxic
same,CC90,[21],28.5 µM
same,inhibition,Hepatitis C virus [22],Active
